From PubChem BioAssay
Many of the other results were omitted from the sample, so hits are more common in it than they were.
INS promoter act – activators of insulin promoter-driven GFP, primary screen, imaging, TRM-6 cells (human fetal islet line), eGFP reporter, cell count | plate-scaled: unstimulated 0, stimulated control 100 | activation, % at 2 µM | 130,000 tested, 0.81% active;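 active means activation at 2 µM above a set limit, confirmed on inspection of the cell images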;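 further: share of cells whose green reporter signal exceeds an intensity cutoff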
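Assay system: TRM-6 insulin promoter–eGFP reporter cells / Input: 1,000 cells per well / Medium: Low-glucose (5.5 mM) medium with tamoxifen / Also added: tamoxifen inducer, 0.75 µM, in seeding medium / Timing: overnight tamoxifen, then two-day compound incubation at 37 °C / Signal: automated fluorescence imaging of paraformaldehyde-fixed, Hoechst-counterstained cells, green channel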
Active calls of the source: *; [ ] = another dose, or the depositor's remark.

SMILES | INS promoter act
O=C(CSc1ncccn1)NC(=O)c1ccccc1 | 7
CCN1/C(=C/c2ccc3cccc(C)c3[n+]2CC)Sc2ccccc21 | 233*
CCOC(=O)c1c(NC(=O)CN2CCOCC2)sc2c1CCCC2=O | -10
COc1ccc2cc(CN(CC3CCCO3)C(=S)Nc3ccccc3)c(=O)[nH]c2c1 (configuration not stated) | -7
COc1ccc(N2CCN(C(CNS(C)(=O)=O)c3ccco3)CC2)cc1 (configuration not stated) | -3
NC(=O)NC(=O)CSc1cccc(C(F)(F)F)c1 | 5
CNc1nnc(-c2cc3ccccc3oc2=O)s1 | -9
CCOc1ccc(CNC(=S)N/N=C\c2ccc([N+](=O)[O-])cc2)cc1 | 0
CCN1CC=C2C(C#N)=C(N)C(C#N)(C#N)[C@H](c3cccc(OC)c3OC)[C@H]2C1 | 614*
CCCn1c(SCC(=O)Nc2ccc(Cl)cc2)n[nH]c1=O | -8
N#Cc1c(N2CCN(C(=O)c3ccccc3)CC2)nc(-c2ccccc2)c2c1CCCC2 | 79*
CCCn1c(Nc2ccccc2)nc2ccccc21 | 10
CCOc1ccc(OCC)c(S(=O)(=O)NCc2cccnc2)c1 | -5
c1cncc(Nc2nc(-c3ccncc3)cs2)c1 | -4
O=C(/C=C/c1cccc(Cl)c1)Nn1c(-c2cccs2)nc2ccccc2c1=O | -9
CCN(CC(=O)NCc1cccs1)S(=O)(=O)c1ccc(C(C)C)cc1 | 6
COC(=O)[C@@H]1CC[C@H](C)[C@@H](c2ccc(C)cc2)N1C(=O)c1ccc(/C=N/OCC[C@@H]2C=C[C@H](OC(C)=O)[C@@H](COC(C)=O)O2)cc1 | 0
COC(=O)C1CCN(C(=O)CCCOc2ccccc2)CC1 | 123
O/N=C/c1ccccc1Oc1ccccc1 | 3
CC(C)(C)OC(=O)N1CCC[C@H]1c1nnc(SCc2ccccc2F)o1 | 0
COc1ccc2cc(-c3cc(C(=O)OCC(=O)Nc4c(C)n(C)n(-c5ccccc5)c4=O)c4ccccc4n3)ccc2c1 | 325*
COc1cc2c(cc1NC(=O)COc1ccc3ccccc3c1)oc1ccccc12 | -7
Cc1ccc(S(=O)(=O)NCCNC(=O)C2CCCNC2=O)cc1 (configuration not stated) | -8
CC(NC(=O)CSc1nc(=O)cc(N)n1-c1ccccc1)c1ccccc1 (configuration not stated) | -7
CCC(NC(=O)c1ccc([N+](=O)[O-])cc1[N+](=O)[O-])c1ccccc1 (configuration not stated) | 80*
SMILES | INS promoter act
CC1CCCC(C)N1C(=O)CSc1nnc(-c2cccs2)o1 (configuration not stated) | 3
COC(=O)CC/C(O)=C1/C(=N)CC(C)(C)CC1=O | -3
CSc1cccc(NC(=O)CSc2ccc(C)cc2)c1 | -7
Cc1ccc(S(=O)(=O)CCC(=O)OC(C)C(=O)c2c(C)[nH]c3ccccc23)cc1 (configuration not stated) | 0
COc1ccc(NC(=O)c2ccc(Cl)c(S(=O)(=O)N3CCc4ccccc4C3)c2)cn1 | 0
Cc1cc(/C=N/n2cnnc2)c(C)n1-c1cc(Cl)ccc1Cl | 0
CCc1nnc(NC(=O)CSc2nc(-c3ccc(OC)cc3)ns2)s1 | -25
Cc1noc(C)c1S(=O)(=O)N1CCC(C(=O)NCCc2ccc(S(N)(=O)=O)cc2)CC1 | -10
Cc1cc(OCCCCNC(C)C)cc(C(C)C)c1 | -7
Cc1cc(C)n(CC(O)CN2c3ccccc3Sc3ccccc32)n1 (configuration not stated) | 209*
CCOC(=O)c1ccc(NC(=O)COc2ccc(-n3cnnn3)cc2)cc1 | 3
COc1ccccc1N(CC(=O)Nc1ccccc1C)S(C)(=O)=O | 8
CCOC(=O)c1cc(C)n(CCc2ccccc2)c1C | -3
CCN(CC)CCn1c(=N)n(CC(O)c2ccco2)c2ccccc21 (configuration not stated) | 508*
CCOC(=O)C1C(=O)CC(O)(c2ccccc2)CC1c1ccccc1 (configuration not stated) | 143*
O=C(CN1C(=O)NC2(CCCCC2)C1=O)Nc1ccccc1Cl | 0
COc1ccc(Nc2nc(Nc3ccc(OC)cc3OC)nc(N3CCN(C)CC3)n2)c(OC)c1 | 317*
O=C(c1ccco1)N1N=C2CCCCCC2C1(O)C(F)(F)F (configuration not stated) | -7
O=C(CP(=O)(c1ccccc1)c1ccccc1)Nn1cnnc1 | -7
O=C(CN1CCN(S(=O)(=O)c2ccc(Br)cc2)CC1)Nc1ccc(F)cc1F | 136*
Cc1c(C#N)c2ccccc2n1CC(=O)NCC1CCCO1 (configuration not stated) | 7
CC(C)OP(=O)(c1ccc(N(C)C)cc1)C(O)c1ccncc1 (configuration not stated) | -8
CC(=O)Nc1nc2ccccc2n1CCN1CCOCC1 | 3
CCN(c1ccccc1)S(=O)(=O)c1ccc(C(=O)NCCCn2ccnc2)cc1 | 9
CCC(=O)Nc1ccc2c(c1)ncn2-c1ccc(C)cc1 | -8
SMILES | INS promoter act
COc1ccc(C(OCC2CO2)c2ccc(OC)cc2)cc1 (configuration not stated) | -77
CCOC(=O)NC(Nc1ccc(OC)cc1)(C(F)(F)F)C(F)(F)F | -7
COc1ccc(NC(=O)C2CCCCN2CC(=O)OCc2ccccc2)cc1OC (configuration not stated) | -9
N#CCCn1c(C2CCCCC2)nc2ccccc21 | -7
CC(=O)Nc1sc(/C(C#N)=C/c2ccc(Cl)c(Cl)c2)nc1-c1ccc(C)cc1 | 223*
c1coc(Cn2c(SCc3nc4ccccc4[nH]3)nnc2-c2cccs2)c1 | 123*
CC(OC(=O)CCc1nc2ccccc2[nH]c1=O)c1ccccc1 (configuration not stated) | 471*
COc1cc(OC)c(-c2cc(C(=O)O)ccc2OC)c(OC)c1 | 0
CCOC(=O)c1ccccc1NC(=O)C(C)Oc1ccccc1 (configuration not stated) | -6
CC(OC(=O)c1ccc2c(=O)n3c(nc2c1)CCCCC3)C(=O)Nc1ccc(F)cc1Cl (configuration not stated) | 1
O=C(Nc1ccc2c(c1)OCO2)N1CCN(C(=O)C2CCCO2)CC1 (configuration not stated) | -59
O=C(CCn1cnc2ccccc2c1=O)Nc1cccc(Cl)c1 | 9
CCC(=O)Nc1cccc(C(=O)OCc2cccc([N+](=O)[O-])c2)c1 | 6
COc1ccc2c(=O)c(N3C(=O)c4ccccc4C3=O)coc2c1 | 28
CC12CCC(C(=O)Nc3ccccc3N3CCOCC3)(CC1=O)C2(C)C (configuration not stated) | 8
O=C(c1ccccc1)N1CCc2ccccc21 | 0
O=C(COCc1nc2ccccc2c(=O)[nH]1)NCC1CCCCC1 | 486*
Cc1cc2sc(C(=O)O)c(C)c2s1 | 339
Fc1ccc(CNc2nc(-c3ccccc3)nc3ccccc23)cc1 | 0
Cc1cc(C)n(CC(O)Cn2c3ccccc3c3ccccc32)n1 (configuration not stated) | 314
Cc1nccn1CC(O)Cn1c2ccccc2c2ccccc21 (configuration not stated) | 9
O=C(O)CN1CCCCCC1=O | 0
FC(F)(F)c1cc(-c2cccs2)nc2nc(N3CCOCC3)sc12 | 8
O=C(CSc1nc2ccccc2[nH]1)N1CCN(S(=O)(=O)c2ccc(Cl)cc2)CC1 | 97*
Cc1cccc(Sc2c(C=O)c3ccccc3n2C)c1 | 4
